Measured values taken from ChEMBL document CHEMBL2040734, “Benzothiazoles: search for anticancer agents” (2012).

Columns and labels:
Assay type in all cases: functional
SNB-19 [1] = assay: Cytotoxicity against human SNB19 cells assessed as cell growth at 0.1 uM after 48 hrs by sulforhodamine B assay; settings: SNB-19, 48 h, read-out: Activity
OVCAR-3 = assay: Cytotoxicity against human OVCAR3 cells assessed as cell growth at 10 '-5 M after 48 hrs by sulforhodamine B assay; settings: OVCAR-3, 48 h, read-out: Activity
MOLT-4 = assay: Cytotoxicity against human MOLT4 cells assessed as cell growth at 10 uM after 48 hrs by sulforhodamine B assay; settings: MOLT-4, 48 h, read-out: Activity
MDA-MB-468 [2] = assay: Cytotoxicity against human MDA-MB-468 cells assessed as cell growth at 10 '-5 M after 48 hrs by sulforhodamine B assay; settings: MDA-MB-468, 48 h, read-out: Activity
NCI-H322M = assay: Cytotoxicity against human NCI-H322M cells assessed as cell growth at 100 uM after 48 hrs by sulforhodamine B assay; settings: read-out: Activity
U-251 = assay: Cytotoxicity against human U251 cells assessed as cell growth at 1 uM after 48 hrs by sulforhodamine B assay; settings: U-251, 48 h, read-out: Activity
UACC-257 = assay: Cytotoxicity against human UACC257 cells assessed as cell growth at 10 '-5 M after 48 hrs by sulforhodamine B assay; settings: UACC-257, 48 h, read-out: Activity
786-0 = assay: Cytotoxicity against human 786-0 cells assessed as cell growth at 0.1 uM after 48 hrs by sulforhodamine B assay; settings: 786-0, 48 h, read-out: Activity
How it was run: (§1)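 NCI-60 five-dose screen. Cells were grown in RPMI 1640 with 5% FBS and 2 mM L-glutamine and preincubated 24 h. Compound (DMSO stock) was tested at 0.01, 0.1, 1, 10 and 100 µM for 48 h at 37 °C. Cells were fixed in situ with cold TCA (final 10%) and stained with 0.4% SRB. A515 was read, and percent growth was calculated against time-zero and control plates.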

SNB-19 [3] = assay: Cytotoxicity against human SNB19 cells assessed as cell growth at 100 uM after 48 hrs by sulforhodamine B assay; settings: SNB-19, 48 h, read-out: Activity
CCRF-CEM = assay: Cytotoxicity against human CCRF-CEM cells assessed as cell growth at 1 uM after 48 hrs by sulforhodamine B assay; settings: read-out: Activity
How it was run: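 CCRF-CEM suspension leukemia cells in RPMI 1640 with 5% FBS and 2 mM L-glutamine, plated 24 h before dosing. Five concentrations (0.01–100 µM) were applied from a DMSO stock for 48 h at 37 °C. Settled cells were fixed with 80% TCA (final 16%) and stained with SRB, with read-out at 515 nm. Percent growth was derived from time-zero and control absorbances.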

HOP-62 = assay: Growth inhibition of human HOP62 cells after 48 hrs by sulforhodamine B assay; settings: HOP-62, 48 h; for CC50: read-out: LC50 (the source's name)
How it was run: (§2)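 Adherent NCI-60 lines were grown in RPMI 1640 with 5% FBS and 2 mM L-glutamine, plated at 5000–40,000 cells/well and preincubated 24 h. They were then exposed to five concentrations (0.01–100 µM, from a DMSO stock) for 48 h at 37 °C, 5% CO2. Cells were fixed with cold TCA (10% final, 60 min, 4 °C) and stained with 0.4% SRB. Dye was solubilized in 10 mM Tris base and A515 read. GI50 was derived from time-zero, control and treated absorbances.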

ACHN = assay: Cytotoxicity against human ACHN cells assessed as cell growth at 10 uM after 48 hrs by sulforhodamine B assay; settings: read-out: Activity; how it was run: as §1
RXF 393 = assay: Cytotoxicity against human RXF393 cells assessed as cell growth at 0.1 uM after 48 hrs by sulforhodamine B assay; settings: RXF 393, 48 h, read-out: Activity
SF-268 = assay: Growth inhibition of human SF268 cells after 48 hrs by sulforhodamine B assay; settings: SF-268, 48 h; how it was run: as §2
NCI/ADR-RES [4] = assay: Growth inhibition of human NCI/ADR-RES cells after 48 hrs by sulforhodamine B assay; how it was run: as §2
SR = assay: Cytotoxicity against human SR cells assessed as cell growth at 1 uM after 48 hrs by sulforhodamine B assay; settings: read-out: Activity
OVCAR-5 = assay: Cytotoxicity against human OVCAR5 cells assessed as cell growth at 10 '-5 M after 48 hrs by sulforhodamine B assay; settings: OVCAR-5, 48 h, read-out: Activity
MDA-MB-231 = assay: Cytotoxicity against human MDA-MB-231 cells assessed as cell growth at 1 uM after 48 hrs by sulforhodamine B assay; settings: MDA-MB-231, 48 h, read-out: Activity
[5] = Cytotoxicity against human Hs 578T cells assessed as cell growth at 10 '-5 M after 48 hrs by sulforhodamine B assay; settings: read-out: Activity
How it was run: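 Primary one-dose screen across the NCI 60-line panel at 10 µM. Cells were grown in RPMI 1640 with 5% FBS and 2 mM L-glutamine and held 24 h before drug. Drug was diluted from a DMSO concentrate. Exposure was 48 h at 37 °C, 5% CO2. Cells were fixed with TCA and stained with SRB, with absorbance read at 515 nm. Percent growth was calculated against time-zero and untreated control.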

SW-620 = assay: Cytotoxicity against human SW620 cells assessed as cell growth at 0.1 uM after 48 hrs by sulforhodamine B assay; settings: SW-620, 48 h, read-out: Activity
HCC 2998 = assay: Cytotoxicity against human HCC2998 cells assessed as cell growth at 10 uM after 48 hrs by sulforhodamine B assay; settings: HCC 2998, 48 h, read-out: Activity
How it was run: (§3)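 Five-dose NCI panel run at 0.01, 0.1, 1, 10 and 100 µM. Cells were in RPMI 1640 with 5% FBS and 2 mM L-glutamine, seeded at 5000–40,000 cells/well and pre-incubated 24 h. Drug was diluted from a DMSO stock into medium with 50 µg/ml gentamicin. Exposure was 48 h at 37 °C, 5% CO2. Cells were fixed with cold TCA and stained with 0.4% SRB, read at 515 nm. Percent growth came from time-zero, control and test absorbances.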

HCT-116 = assay: Cytotoxicity against human HCT116 cells assessed as cell growth at 10 uM after 48 hrs by sulforhodamine B assay; settings: HCT-116, 48 h, read-out: Activity; how it was run: as §3
MDA-MB-468 [6] = assay: Cytotoxicity against human MDA-MB-468 cells assessed as cell growth at 100 uM after 48 hrs by sulforhodamine B assay; settings: MDA-MB-468, 48 h, read-out: Activity
SK-MEL-5 = assay: Cytotoxicity against human SK-MEL-5 cells assessed as cell growth at 1 uM after 48 hrs by sulforhodamine B assay; settings: SK-MEL-5, 48 h, read-out: Activity
NCI/ADR-RES [7] = assay: Cytotoxicity against human NCI/ADR-RES cells assessed as cell growth at 10 '-5 M after 48 hrs by sulforhodamine B assay; settings: read-out: Activity

Question: Which results are given for Cc1ccc2nc(Nc3c(C)cccc3C)sc2c1?
Answer: growth at 0.1 µM (SNB-19 [1]): 87%; growth at 10 µM (OVCAR-3): 18.7%; growth at 10 µM (MOLT-4): 56%; growth at 10 µM (MDA-MB-468 [2]): 2.04%; growth at 100 µM (NCI-H322M): 69%; growth at 1 µM (U-251): 80%; growth at 10 µM (UACC-257): 56.1%; growth at 0.1 µM (786-0): 97%; growth at 100 µM (SNB-19 [3]): 30%; growth at 1 µM (CCRF-CEM): 72%; GI50 (HOP-62): 3.86 µM; TGI (HOP-62): > 100 µM; CC50 (HOP-62): > 100 µM; growth at 10 µM (ACHN): 59%; growth at 0.1 µM (RXF 393): 85%; GI50 (SF-268): 29.3 µM; LC50 (concentration killing 50% of the starting cells) (SF-268): > 100 µM; TGI (SF-268): > 100 µM; GI50 (NCI/ADR-RES [4]): 0.639 µM; LC50 (lethal concentration, 50% net cell kill) (NCI/ADR-RES [4]): > 100 µM; TGI (NCI/ADR-RES [4]): > 100 µM; growth at 1 µM (SR): 19%; growth at 10 µM (OVCAR-5): 65.6%; growth at 1 µM (MDA-MB-231): 37%; growth at 10 µM [5]: 54.1%; growth at 0.1 µM (SW-620): 94%; growth at 10 µM (HCC 2998): 53%; growth at 10 µM (HCT-116): 21%; growth at 100 µM (MDA-MB-468 [6]): 27%; growth at 1 µM (SK-MEL-5): 66%; growth at 10 µM (NCI/ADR-RES [7]): 4.04%

Question: Which results are given for Clc1cccc(Cl)c1Nc1nc2cccc(Cl)c2s1?
Answer: growth at 0.1 µM (SNB-19 [1]): 90%; growth at 10 µM (OVCAR-3): -61.4%; growth at 10 µM (MOLT-4): -38%; growth at 10 µM (MDA-MB-468 [2]): -25.6%; growth at 100 µM (NCI-H322M): -95%; growth at 1 µM (U-251): 68%; growth at 10 µM (UACC-257): -33.3%; growth at 0.1 µM (786-0): 94%; growth at 100 µM (SNB-19 [3]): -63%; growth at 1 µM (CCRF-CEM): 62%; GI50 (HOP-62): 1.27 µM; TGI (HOP-62): 2.62 µM; CC50 (HOP-62): 5.38 µM; growth at 10 µM (ACHN): -99%; growth at 0.1 µM (RXF 393): 73%; GI50 (SF-268): 1.2 µM; LC50 (concentration killing 50% of the starting cells) (SF-268): 5.66 µM; TGI (SF-268): 2.61 µM; GI50 (NCI/ADR-RES [4]): 0.531 µM; LC50 (lethal concentration, 50% net cell kill) (NCI/ADR-RES [4]): 6.23 µM; TGI (NCI/ADR-RES [4]): 2.15 µM; growth at 1 µM (SR): 51%; growth at 10 µM (OVCAR-5): 1.07%; growth at 1 µM (MDA-MB-231): 17%; growth at 10 µM [5]: -11.4%; growth at 0.1 µM (SW-620): 91%; growth at 10 µM (HCC 2998): -88%; growth at 10 µM (HCT-116): -98%; growth at 100 µM (MDA-MB-468 [6]): -59%; growth at 1 µM (SK-MEL-5): 50%; growth at 10 µM (NCI/ADR-RES [7]): -37.3%
